Reference: ChEMBL document CHEMBL1131231, “New azole antifungals. 2. Synthesis and antifungal activity of heterocyclecarboxamide derivatives of 3-amino-2-aryl-1-azolyl-2-butanol” (1998)
In brackets after ≈: the same amount, converted by molar mass.

What was measured:
Format in all cases: functional
Candida albicans [1] = assay: In vivo antifungal activity against murine candidosis model after peroral administration with 0.5 mg/kg at various time intervals. (percent protection for 100% mortality with untreated group); settings: route oral
How it was run: (§1)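 Male mice, groups of 10, infected iv with 0.2 mL Candida albicans at (2–8) × 10⁷ cfu/mL. Oral suspension in 1% Tween + 0.2% carboxymethylcellulose in water, given 1, 4 and 24 h post-infection; vehicle controls and a fluconazole group at the same dose. Survival scored on days 1, 2, 3, 5, 7, 9, reported as % surviving on the day untreated, or fluconazole-treated, mortality reached 100%.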

[2] = The compound was tested in vitro for antifungal activity against 6 filamentous fungi.
How it was run: (§2)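 Agar dilution on Kimmig's agar with 0.5% glycerol; ATCC or clinical isolates, inocula at 10⁵ cfu/mL. Drugs from 800 μg/mL stock in 50% ethanol, 2-fold serial dilutions 80 to 0.03 μg/mL in plates. Incubated 25 °C, 48 h for yeasts, 120 h for filamentous fungi. Value is geometric mean of MICs (μg/mL); >80 taken as 160, ≤0.03 as 0.03.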

[3] = The compound was tested in vitro for antifungal activity against 10 yeasts.; how it was run: as §2
Candida albicans [4] = assay: In vivo antifungal activity against murine candidosis model after peroral administration with 0.5 mg/kg at various time intervals. (percent protection for 100% mortality with fluconazole-treated group.); settings: route oral; how it was run: as §1

SMILES	Protection (Candida albicans [1]) [%]	MIC [2] [µg/mL]	MIC [3] [µg/mL]	Protection (Candida albicans [4]) [%]
Cc1nc(-c2ccc(Br)cc2)sc1C(=O)N[C@H](C)[C@](O)(Cn1cncn1)c1ccc(F)cc1F	100	1.8 (≈ 3.28 µM)	0.6 (≈ 1.09 µM)	90
Cc1nc(-c2ccc(C#N)cc2)sc1C(=O)N[C@H](C)[C@](O)(Cn1ccnc1)c1ccc(F)cc1F	70	45 (≈ 91.2 µM)	10 (≈ 20.3 µM)	0
C[C@@H](n1ncn(-c2ccc(OCC(F)(F)C(F)F)cc2)c1=O)[C@](O)(Cn1cncn1)c1ccc(F)cc1F	100	8.9 (≈ 16.4 µM)	2.6 (≈ 4.79 µM)	100
Cc1nc(-c2ccccc2)sc1C(=O)N[C@H](C)[C@](O)(Cn1cncn1)c1ccc(F)cc1F	30	7.6 (≈ 16.2 µM)	1.4 (≈ 2.98 µM)	0
C[C@@H](NC(=O)c1nsc(-c2ccc(Cl)cc2)n1)[C@](O)(Cn1cncn1)c1ccc(F)cc1F	80	> 80	1.4 (≈ 2.85 µM)	10
C[C@@H](NC(=O)c1noc(-c2ccc(Cl)cc2)n1)[C@](O)(Cn1cncn1)c1ccc(F)cc1F	100	32 (≈ 67.4 µM)	2.1 (≈ 4.42 µM)	10
Cc1nc(-c2ccc(OCC(F)(F)C(F)F)cc2)sc1C(=O)N[C@H](C)[C@](O)(Cn1cncn1)c1ccc(F)cc1F	100	2.2 (≈ 3.67 µM)	1.3 (≈ 2.17 µM)	0
Cc1nc(-c2ccc(Cl)cc2)sc1C(=O)N[C@H](C)[C@](O)(Cn1cncn1)c1ccc(F)cc1F	100	1.2 (≈ 2.38 µM)	0.8 (≈ 1.59 µM)	100
C[C@@H](NC(=O)c1ccc(-c2ccc(Cl)cc2)cc1)[C@](O)(Cn1cncn1)c1ccc(F)cc1F	100	18 (≈ 37.3 µM)	0.3 (≈ 0.621 µM)	100
C[C@@H](NC(=O)c1sc(-c2ccc(C(F)(F)F)cc2)nc1C(F)(F)F)[C@](O)(Cn1cncn1)c1ccc(F)cc1F	90	17 (≈ 28.7 µM)	1.6 (≈ 2.71 µM)	<20
C[C@@H](NC(=O)c1ccc(C(F)(F)F)cc1)[C@](O)(Cn1cncn1)c1ccc(F)cc1F	100	22 (≈ 50 µM)	4.6 (≈ 10.4 µM)	100
Cc1nc(Oc2ccc(Cl)cc2)sc1C(=O)N[C@H](C)[C@](O)(Cn1cncn1)c1ccc(F)cc1F	10	4 (≈ 7.69 µM)	1.5 (≈ 2.88 µM)	0
Cc1nc(C)c(C(=O)N[C@H](C)[C@](O)(Cn2cncn2)c2ccc(F)cc2F)s1	0	> 80	19 (≈ 46.6 µM)	0
C[C@@H](NC(=O)c1ccc(-c2ccc(Cl)cc2)o1)[C@](O)(Cn1cncn1)c1ccc(F)cc1F	0	> 80	1.5 (≈ 3.17 µM)	0
Cc1c(C(=O)N[C@H](C)[C@](O)(Cn2cncn2)c2ccc(F)cc2F)cnn1C		> 80	> 80	
C[C@@H](NC(=O)c1sc(-c2ccc(C3N=NN=N3)cc2)nc1C(F)(F)F)[C@](O)(Cn1cncn1)c1ccc(F)cc1F	30	> 80	75 (≈ 127 µM)	0
Cc1nc(-c2ccc(Cl)cc2)oc1C(=O)N[C@H](C)[C@](O)(Cn1cncn1)c1ccc(F)cc1F	40	40 (≈ 82 µM)	3.7 (≈ 7.58 µM)	0
C[C@@H](NC(=O)c1scc(S(=O)(=O)c2ccc(Cl)cc2)c1N)[C@](O)(Cn1cncn1)c1ccc(F)cc1F	20	10 (≈ 17.6 µM)	1 (≈ 1.76 µM)	0
Cc1nc(-c2ccc(OC(F)(F)F)cc2)sc1C(=O)N[C@H](C)[C@](O)(Cn1cncn1)c1ccc(F)cc1F	100	1.6 (≈ 2.89 µM)	1.3 (≈ 2.35 µM)	100
C[C@@H](NC(=O)c1sc(-c2ccc(Cl)cc2)cc1N)[C@](O)(Cn1cncn1)c1ccc(F)cc1F	0	22 (≈ 43.7 µM)	0.6 (≈ 1.19 µM)	0
C[C@@H](NC(=O)c1cnn(-c2ccc(C(F)(F)F)cc2)c1N)[C@](O)(Cn1cncn1)c1ccc(F)cc1F		28 (≈ 53.7 µM)	3.3 (≈ 6.33 µM)	
Cc1nc(-c2ccc(C#N)cc2)sc1C(=O)N[C@H](C)[C@](O)(Cn1cncn1)c1ccccc1F	100	5 (≈ 10.5 µM)	1.5 (≈ 3.15 µM)	60
C[C@@H](NC(=O)c1nnc(-c2ccc(Cl)cc2)o1)[C@](O)(Cn1cncn1)c1ccc(F)cc1F	10	> 80	49 (≈ 103 µM)	0

SMILES	Protection (Candida albicans [1]) [%]	MIC [2] [µg/mL]	MIC [3] [µg/mL]	Protection (Candida albicans [4]) [%]
Cc1nc(-c2ccc(C#N)cc2)sc1C(=O)N[C@H](C)[C@](O)(Cn1cncn1)c1ccc(Cl)cc1Cl	100	5 (≈ 9.48 µM)	0.4 (≈ 0.758 µM)	100
Cc1nc(-c2ccc(C(N)=O)cc2)sc1C(=O)N[C@H](C)[C@](O)(Cn1cncn1)c1ccc(F)cc1F	0	> 80	20 (≈ 39 µM)	0
Cc1nc(-c2ccc(F)cc2)sc1C(=O)N[C@H](C)[C@](O)(Cn1cncn1)c1ccc(F)cc1F	100	1.8 (≈ 3.69 µM)	1.1 (≈ 2.26 µM)	80
C[C@@H](NC(=O)c1sc(-c2ccc(Cl)cc2)nc1C(F)(F)F)[C@](O)(Cn1cncn1)c1ccc(F)cc1F	100	8.9 (≈ 16 µM)	2 (≈ 3.58 µM)	<70
C[C@@H](NC(=O)c1nc(-c2ccc(Cl)cc2)ns1)[C@](O)(Cn1cncn1)c1ccc(F)cc1F	10	> 80	11 (≈ 22.4 µM)	0
C[C@@H](NC(=O)c1ccc(-c2ccc(C#N)cc2)s1)[C@](O)(Cn1cncn1)c1ccc(F)cc1F	100	> 80	0.8 (≈ 1.67 µM)	100
Cc1sc(-c2ccc(Cl)cc2)nc1C(=O)N[C@H](C)[C@](O)(Cn1cncn1)c1ccc(F)cc1F		> 80	> 80	
Cc1nc(-c2ccc(C#N)cc2)sc1C(=O)N[C@H](C)[C@](O)(Cn1cncn1)c1ccc(C(F)(F)F)cc1	0	> 80	2 (≈ 3.8 µM)	0
C[C@@H](NC(=O)c1csc(-c2ccc(Cl)cc2)n1)[C@](O)(Cn1cncn1)c1ccc(F)cc1F	0	> 80	4.5 (≈ 9.18 µM)	0
CCC(C)n1ncn(-c2ccc(N3CCN(c4ccc(OC[C@@H]5CO[C@@](Cn6cncn6)(c6ccc(Cl)cc6Cl)O5)cc4)CC3)cc2)c1=O (some centres not stated) [ITRACONAZOLE]	0	63 (≈ 89.3 µM)	5.2 (≈ 7.37 µM)	0
C[C@@H](NC(=O)c1ccc(-c2ccc(Cl)cc2)s1)[C@](O)(Cn1cncn1)c1ccc(F)cc1F	100	3.5 (≈ 7.16 µM)	0.2 (≈ 0.409 µM)	100
C[C@@H](NC(=O)c1ccc(-c2cc(C(F)(F)F)nn2C)s1)[C@](O)(Cn1cncn1)c1ccc(F)cc1F	10	28 (≈ 53.2 µM)	2.3 (≈ 4.37 µM)	0
CC(=O)ONC(=N)c1ccc(-c2nc(C)c(C(=O)N[C@H](C)[C@](O)(Cn3cncn3)c3ccc(F)cc3F)s2)cc1	70	45 (≈ 79 µM)	14 (≈ 24.6 µM)	0
Cc1nc(-c2ccc(C(=N)NO)cc2)sc1C(=O)N[C@H](C)[C@](O)(Cn1cncn1)c1ccc(F)cc1F	0	80 (≈ 152 µM)	12 (≈ 22.7 µM)	0
Cc1oc(-c2ccc(Cl)cc2)cc1C(=O)N[C@H](C)[C@](O)(Cn1cncn1)c1ccc(F)cc1F	100	10 (≈ 20.5 µM)	0.9 (≈ 1.85 µM)	0
Cc1nc(COc2ccc(Cl)cc2)sc1C(=O)N[C@H](C)[C@](O)(Cn1cncn1)c1ccc(F)cc1F	30	2.9 (≈ 5.43 µM)	0.6 (≈ 1.12 µM)	0
C[C@@H](NC(=O)c1ccc(Cl)cc1)[C@](O)(Cn1cncn1)c1ccc(F)cc1F	0	11 (≈ 27 µM)	3.9 (≈ 9.59 µM)	0
Cc1nc(-c2ccc(C(C)(C)C)cc2)sc1C(=O)N[C@H](C)[C@](O)(Cn1cncn1)c1ccc(F)cc1F	0	8.9 (≈ 16.9 µM)	2.1 (≈ 4 µM)	0
Cc1nc(Br)sc1C(=O)N[C@H](C)[C@](O)(Cn1cncn1)c1ccc(F)cc1F		32 (≈ 67.8 µM)	4.6 (≈ 9.74 µM)	
C[C@@H](NC(=O)c1nc(-c2ccc(Cl)cc2)no1)[C@](O)(Cn1cncn1)c1ccc(F)cc1F	80	80 (≈ 168 µM)	2.1 (≈ 4.42 µM)	10
Cc1nc(-c2ccc(C(F)(F)F)cc2)sc1C(=O)N[C@H](C)[C@](O)(Cn1cncn1)c1ccc(F)cc1F	100	2.2 (≈ 4.09 µM)	0.9 (≈ 1.67 µM)	100
CCCS(=O)(=O)c1csc(C(=O)N[C@H](C)[C@](O)(Cn2cncn2)c2ccc(F)cc2F)c1N		23 (≈ 46 µM)	4.4 (≈ 8.81 µM)	
C[C@@H](n1cnc2cc(-c3ccc(-n4ncnn4)cc3)sc2c1=O)[C@](O)(Cn1cncn1)c1ccc(F)cc1F		> 80	1.9 (≈ 3.47 µM)	
